Source: ChEMBL document CHEMBL1136992, “Further studies at neuropeptide s position 5: discovery of novel neuropeptide S receptor antagonists” (J Med Chem, 2009)
Active and inactive are the calls of the source. The rule behind the calls is not given here. Square brackets hold non-standard residues; d marks the D form. Peptide text beside a SMILES is read from it. dTle = CC(C)(C)[C@@H](N)C(=O)O

Key:
[1] = molecular target: T1, Delta-type opioid receptor (Homo sapiens, UniProt P41143); assay: Antagonist activity at human recombinant delta opioid receptor expressed in CHO cells coexpressing alphaqi5 assessed as inhibition of DPDPE-induced intracellular calcium mobilization at up to 10 uM; assay type: functional, cell-based
T1 sequence (P41143 whole entry): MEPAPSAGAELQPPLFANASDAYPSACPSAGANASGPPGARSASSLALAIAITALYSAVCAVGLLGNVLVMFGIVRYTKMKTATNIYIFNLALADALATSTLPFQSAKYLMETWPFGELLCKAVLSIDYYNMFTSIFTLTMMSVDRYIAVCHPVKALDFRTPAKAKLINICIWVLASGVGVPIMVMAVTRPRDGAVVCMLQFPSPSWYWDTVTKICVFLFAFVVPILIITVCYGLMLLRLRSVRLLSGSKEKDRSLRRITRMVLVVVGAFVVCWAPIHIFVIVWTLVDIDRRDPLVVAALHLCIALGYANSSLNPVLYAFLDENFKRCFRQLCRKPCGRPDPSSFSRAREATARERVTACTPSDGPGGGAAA
Summary of the method: (§1)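 Calcium mobilization in human receptor cells. NK-1, B2 and UT recombinant in CHO. MOP, DOP, KOP and NOP in CHO cells carrying chimeric Gαqi5. Native PAR2 in A549 cells. Mean ± SEM of three experiments in duplicate.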

Substance-P receptor = Substance-P receptor (Homo sapiens, UniProt P25103); assay: Antagonist activity at human recombinant NK1 receptor expressed in CHO cells assessed as inhibition of substance P-induced intracellular calcium mobilization
Substance-P receptor, sequence (P25103 whole entry): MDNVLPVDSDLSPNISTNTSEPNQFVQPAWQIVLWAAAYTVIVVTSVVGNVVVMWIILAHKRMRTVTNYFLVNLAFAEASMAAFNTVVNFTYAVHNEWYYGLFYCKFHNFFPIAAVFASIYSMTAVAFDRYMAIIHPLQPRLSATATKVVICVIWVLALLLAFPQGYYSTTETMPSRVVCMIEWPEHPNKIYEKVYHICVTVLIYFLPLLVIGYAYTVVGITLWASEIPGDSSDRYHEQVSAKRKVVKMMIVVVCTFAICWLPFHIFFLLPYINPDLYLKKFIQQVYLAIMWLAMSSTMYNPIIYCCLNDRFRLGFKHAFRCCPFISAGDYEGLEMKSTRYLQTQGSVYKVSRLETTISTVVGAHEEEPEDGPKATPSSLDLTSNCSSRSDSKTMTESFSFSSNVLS

[2] = molecular target: T2, B2 bradykinin receptor (Homo sapiens) (UniProt P30411); assay: Antagonist activity at human recombinant bradykinin 2 receptor expressed in CHO cells assessed as inhibition of bradykinin-induced intracellular calcium mobilization at up to 10 uM; assay type: functional, cell-based
T2 sequence (whole entry): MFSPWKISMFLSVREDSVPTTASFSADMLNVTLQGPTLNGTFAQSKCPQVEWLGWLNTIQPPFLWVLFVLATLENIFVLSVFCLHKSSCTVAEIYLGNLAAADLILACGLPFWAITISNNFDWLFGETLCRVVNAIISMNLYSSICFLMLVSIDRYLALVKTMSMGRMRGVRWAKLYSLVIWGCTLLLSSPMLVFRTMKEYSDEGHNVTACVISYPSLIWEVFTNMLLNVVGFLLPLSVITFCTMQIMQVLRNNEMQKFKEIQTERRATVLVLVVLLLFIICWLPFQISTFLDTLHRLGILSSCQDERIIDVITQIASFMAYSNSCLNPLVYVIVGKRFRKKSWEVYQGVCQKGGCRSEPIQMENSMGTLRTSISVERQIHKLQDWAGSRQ
Summary of the method: (§2)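 Calcium mobilization in human receptor cells. NK-1, B2 and UT recombinant in CHO. MOP, DOP, KOP and NOP in CHO cells carrying chimeric Gαqi5. Native PAR2 in A549 cells. […] Mean ± SEM of three experiments in duplicate.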

[3] = molecular target: T3, Kappa-type opioid receptor (Homo sapiens, UniProt P41145); assay: Antagonist activity at human recombinant kappa opioid receptor expressed in CHO cells coexpressing alphaqi5 assessed as inhibition of dynorphin A-induced intracellular calcium mobilization at up to 10 uM; assay type: functional, cell-based; summary of the method: as §2
T3 sequence (P41145 whole entry): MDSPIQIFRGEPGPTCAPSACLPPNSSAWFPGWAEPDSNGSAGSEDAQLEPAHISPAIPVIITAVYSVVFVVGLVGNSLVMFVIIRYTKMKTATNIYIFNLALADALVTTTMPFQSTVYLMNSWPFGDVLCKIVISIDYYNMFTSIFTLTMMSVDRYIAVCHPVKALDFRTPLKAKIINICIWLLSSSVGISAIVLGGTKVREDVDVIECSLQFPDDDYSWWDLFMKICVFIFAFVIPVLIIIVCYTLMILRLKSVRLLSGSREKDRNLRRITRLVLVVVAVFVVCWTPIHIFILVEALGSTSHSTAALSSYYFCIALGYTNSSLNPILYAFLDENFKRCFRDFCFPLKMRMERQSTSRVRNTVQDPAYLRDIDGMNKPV

Nociceptin receptor = Nociceptin receptor (Homo sapiens, UniProt P41146); assay: Antagonist activity at human recombinant NOP receptor expressed in CHO cells coexpressing alphaqi5 assessed as inhibition of N/OFQ-induced intracellular calcium mobilization; assay type: functional, cell-based
Nociceptin receptor, sequence (P41146 whole entry): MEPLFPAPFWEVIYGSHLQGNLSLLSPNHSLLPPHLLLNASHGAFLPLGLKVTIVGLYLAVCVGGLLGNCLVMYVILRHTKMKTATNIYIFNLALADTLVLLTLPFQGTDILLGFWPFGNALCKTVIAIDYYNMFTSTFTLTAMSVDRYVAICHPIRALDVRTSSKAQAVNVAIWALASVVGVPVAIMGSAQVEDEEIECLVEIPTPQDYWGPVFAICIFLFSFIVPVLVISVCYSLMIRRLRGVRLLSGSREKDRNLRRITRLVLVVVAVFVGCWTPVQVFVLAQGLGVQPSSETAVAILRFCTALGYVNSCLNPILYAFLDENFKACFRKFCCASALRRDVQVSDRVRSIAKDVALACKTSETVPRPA

Mu-type opioid receptor [4] = molecular target: T4, Mu-type opioid receptor (Homo sapiens, UniProt P35372); assay: Antagonist activity at human recombinant mu opioid receptor expressed in CHO cells coexpressing alphaqi5 assessed as inhibition of dermorphin-induced intracellular calcium mobilization; assay type: functional, cell-based
T4 sequence (P35372 whole entry): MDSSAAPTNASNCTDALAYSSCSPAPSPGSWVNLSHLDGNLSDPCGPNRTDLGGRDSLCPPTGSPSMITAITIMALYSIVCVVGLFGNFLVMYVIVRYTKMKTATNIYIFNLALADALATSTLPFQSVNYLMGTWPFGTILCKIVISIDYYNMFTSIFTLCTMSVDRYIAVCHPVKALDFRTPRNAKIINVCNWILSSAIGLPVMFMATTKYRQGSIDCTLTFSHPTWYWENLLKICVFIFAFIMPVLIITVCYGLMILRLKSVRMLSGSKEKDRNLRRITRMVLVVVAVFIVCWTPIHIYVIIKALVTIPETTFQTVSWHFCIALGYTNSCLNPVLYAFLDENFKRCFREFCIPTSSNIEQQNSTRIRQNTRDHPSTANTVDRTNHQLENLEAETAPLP

[5] = molecular target: Proteinase-activated receptor 2 (Homo sapiens) (UniProt P55085); assay: Antagonist activity at human recombinant PAR2 expressed in A549 cells assessed as inhibition of SLIGKV-NH2-induced intracellular calcium mobilization at up to 10 uM; assay type: functional, cell-based
[6] = molecular target: T1, Delta-type opioid receptor; assay: Antagonist activity at human recombinant delta opioid receptor expressed in CHO cells coexpressing alphaqi5 assessed as inhibition of DPDPE-induced intracellular calcium mobilization; assay type: functional, cell-based; summary of the method: as §1
[7] = molecular target: T5, Proteinase-activated receptor 2 (Homo sapiens, UniProt P55085); assay: Antagonist activity at human recombinant PAR2 expressed in A549 cells assessed as inhibition of SLIGKV-NH2-induced intracellular calcium mobilization; assay type: functional, cell-based
T5 sequence (P55085 whole entry): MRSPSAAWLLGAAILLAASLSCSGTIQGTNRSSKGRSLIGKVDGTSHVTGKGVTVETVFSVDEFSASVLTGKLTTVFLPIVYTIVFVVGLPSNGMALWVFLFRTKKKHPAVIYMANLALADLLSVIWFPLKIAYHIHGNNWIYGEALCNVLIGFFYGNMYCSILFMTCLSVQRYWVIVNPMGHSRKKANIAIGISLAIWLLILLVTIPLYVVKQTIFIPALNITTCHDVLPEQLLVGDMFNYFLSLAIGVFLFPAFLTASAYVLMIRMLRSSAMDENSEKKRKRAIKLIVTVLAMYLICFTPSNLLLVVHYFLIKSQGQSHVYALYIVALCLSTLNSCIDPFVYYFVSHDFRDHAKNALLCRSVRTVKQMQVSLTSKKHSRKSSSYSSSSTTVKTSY

[8] = molecular target: T6, Neuropeptide S receptor (Mus musculus) (UniProt Q8BZP8); assay: Antagonist activity at mouse NPSR expressed in HEK293 cells assessed as inhibition of NPS-induced increase in intracellular calcium mobilization by Schild analysis at room temperature; assay type: functional, cell-based
T6 sequence (whole entry): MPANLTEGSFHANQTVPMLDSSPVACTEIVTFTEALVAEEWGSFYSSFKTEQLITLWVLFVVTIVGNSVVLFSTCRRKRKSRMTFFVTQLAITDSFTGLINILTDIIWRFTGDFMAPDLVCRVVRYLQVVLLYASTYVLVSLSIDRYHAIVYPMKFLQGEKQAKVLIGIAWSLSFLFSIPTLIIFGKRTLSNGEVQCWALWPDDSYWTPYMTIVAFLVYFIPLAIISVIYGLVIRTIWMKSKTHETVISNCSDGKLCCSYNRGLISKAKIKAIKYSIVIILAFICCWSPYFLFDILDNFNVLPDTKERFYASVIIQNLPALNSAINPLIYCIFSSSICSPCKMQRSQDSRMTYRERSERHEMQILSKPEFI
Summary of the method: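 Schild-type experiment in HEK293 cells expressing mouse NPSR by calcium mobilization, using NPS concentration-response curves with added antagonist, run under the earlier conditions without 37 °C and without post-injection mixing.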

[9] = molecular target: T6, Neuropeptide S receptor (Mus musculus); assay: Antagonist activity at mouse NPSR expressed in HEK293 cells assessed as inhibition of NPS-induced response by Schild analysis; assay type: functional, cell-based
Summary of the method: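 Calcium mobilization in HEK293 cells stably expressing mouse NPSR, at 37 °C with three mixing cycles after antagonist injection. NPS concentration-response curves were run without and with antagonist at 0.1-10 µM, and pKB with 95% confidence limits was derived from the curve shifts. Mean ± SEM of four separate experiments in duplicate.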

Mu-type opioid receptor [10] = molecular target: T4, Mu-type opioid receptor; assay: Antagonist activity at human recombinant mu opioid receptor expressed in CHO cells coexpressing alphaqi5 assessed as inhibition of dermorphin-induced intracellular calcium mobilization at up to 10 uM; assay type: functional, cell-based; summary of the method: as §2
[11] = molecular target: T6, Neuropeptide S receptor (Mus musculus); assay: Antagonist activity at mouse NPSR expressed in HEK293 cells assessed as inhibition of NPS-induced response; assay type: functional, cell-based
Summary of the method: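 HEK293 cells stably expressing mouse NPSR, calcium mobilization. Inhibition response curves to test peptides against 30 nM NPS, run at 37 °C with three up-and-down mixing cycles right after antagonist injection to aid diffusion. Mean of at least four separate experiments performed in duplicate.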

[12] = molecular target: T6, Neuropeptide S receptor (Mus musculus); assay: Agonist activity at mouse NPSR expressed in HEK293 cells up to 10 uM by calcium mobilization assay; assay type: functional, cell-based
Summary of the method: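 HEK293 cells stably expressing mouse NPSR; intracellular calcium mobilization measured after peptide addition, concentration-response curves giving pEC50 and Emax as % over basal. Mean of at least four separate experiments performed in duplicate.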

B2 bradykinin receptor = molecular target: T7, B2 bradykinin receptor (Homo sapiens, UniProt P30411); assay: Antagonist activity at human recombinant bradykinin 2 receptor expressed in CHO cells assessed as inhibition of bradykinin-induced intracellular calcium mobilization; assay type: functional, cell-based; summary of the method: as §1
T7 sequence (P30411 whole entry): T2 sequence (whole entry)

[13] = molecular target: T3, Kappa-type opioid receptor; assay: Antagonist activity at human recombinant kappa opioid receptor expressed in CHO cells coexpressing alphaqi5 assessed as inhibition of dynorphin A-induced intracellular calcium mobilization; assay type: functional, cell-based; summary of the method: as §1
Urotensin-2 receptor = molecular target: T8, Urotensin-2 receptor (Homo sapiens, UniProt Q9UKP6); assay: Antagonist activity at human recombinant urotensin 2 receptor expressed in CHO cells assessed as inhibition of urotensin 2-induced intracellular calcium mobilization; assay type: functional, cell-based
T8 sequence (Q9UKP6 whole entry): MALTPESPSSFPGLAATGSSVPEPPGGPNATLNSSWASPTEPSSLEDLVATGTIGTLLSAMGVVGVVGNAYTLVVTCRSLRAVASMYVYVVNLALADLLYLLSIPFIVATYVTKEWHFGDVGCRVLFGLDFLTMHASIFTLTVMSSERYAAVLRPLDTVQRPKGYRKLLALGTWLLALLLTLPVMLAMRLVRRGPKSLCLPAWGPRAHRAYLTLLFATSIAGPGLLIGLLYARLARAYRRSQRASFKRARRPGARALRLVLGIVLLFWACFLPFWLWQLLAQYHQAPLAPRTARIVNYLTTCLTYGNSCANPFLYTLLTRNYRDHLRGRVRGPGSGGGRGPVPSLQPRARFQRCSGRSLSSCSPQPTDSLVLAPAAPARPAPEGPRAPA

CSCC[C@H](NC(=O)CNC(=O)[C@@H](NC(=O)CNC(=O)[C@@H](NC(=O)[C@H](NC(=O)[C@H](CC(N)=O)NC(=O)[C@H](CCCNC(=N)N)NC(=O)[C@H](Cc1ccccc1)NC(=O)[C@@H](N)CO)C(C)(C)C)C(C)C)[C@@H](C)O)C(=O)N[C@@H](CCCCN)C(=O)N[C@@H](CCCCN)C(=O)N[C@H](C(=O)N[C@@H](CO)C(=O)N[C@@H](Cc1ccccc1)C(=O)N[C@@H](CCC(N)=O)C(=O)N[C@@H](CCCNC(=N)N)C(=O)N[C@@H](C)C(=O)N[C@@H](CCCCN)C(=O)N[C@@H](CO)C(=O)O)[C@@H](C)O (H-SFRN[dTle]VGTGMKKTSFQRAKS-OH)
Emax [1]: 177%
EC50 (Substance-P receptor): 0.049 nM
Emax [2]: 115%
Emax [3]: 139%
EC50 (Nociceptin receptor): 0.282 nM
EC50 (Mu-type opioid receptor [4]): 11 nM
Emax [5]: 445%
EC50 [6]: 1.95 nM
EC50 [7]: 31600 nM
Emax [8]: < 50%
Activity [9]: Dose-dependent effect
Emax (Mu-type opioid receptor [10]): 186%
pKb [11]: 7.06
Emax [12]: inactive
EC50 (B2 bradykinin receptor): 0.0339 nM
EC50 [13]: 2.34 nM
EC50 (Urotensin-2 receptor): 3.47 nM
